Among the data in ChEMBL document CHEMBL1148280, “Design, synthesis, structural studies, biological evaluation, and computational simulations of novel potent AT(1) angiotensin II receptor antagonists based on the 4-phenylquinoline structure” (J Med Chem, 2004) are IC50 values, retold here.

As usually defined, the IC50 is the concentration at which inhibition is half-maximal. Read a low IC50 as higher potency.

The species entered for one assay is Oryctolagus cuniculus. In words: Inhibition of angiotensin II induced contraction in rabbit aortic strips after 60 minutes contact with the compound. It counts as functional. The settings on record: Aorta, 1 h. Put shortly:
(§1)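 Rabbit aortic strips under 2 g resting tension, isometric recording, equilibrated 1 h. A cumulative Ang II concentration–response curve was run first, then a 30 min washout. Antagonist or vehicle was added at several concentrations before a submaximal (70–80%) Ang II challenge; contact time differed by line. Percent inhibition was regressed to give IC50 with P = 0.05 fiducial limits.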
`CCCCc1nc(Cl)c(CO)n1Cc1ccc(-c2ccccc2-c2nnn[nH]2)cc1` [LOSARTAN]: half-maximal inhibition (IC50) required 9.9 nM.

`CCCc1nc2c(C)cc(C)nc2n1Cc1ccc(-c2c(C(=O)O)c(N)nc3ccccc23)cc1`: the IC50 was determined as 3.3 nM.

Compound `CCCc1nc2c(C)cc(C)nc2n1Cc1ccc(-c2c(C(=O)O)c(C)nc3ccccc23)cc1` gave an IC50 of 13 nM.

Consider `CCc1nc2c(C)cc(C)nc2n1Cc1ccc(-c2c(-c3nnn[nH]3)cnc3ccccc23)cc1`, for which the IC50 came out at 4 nM.

The target of a further assay is T1, Type-1 angiotensin II receptor B (Rattus norvegicus, UniProt P29089).
T1 sequence (P29089 whole entry): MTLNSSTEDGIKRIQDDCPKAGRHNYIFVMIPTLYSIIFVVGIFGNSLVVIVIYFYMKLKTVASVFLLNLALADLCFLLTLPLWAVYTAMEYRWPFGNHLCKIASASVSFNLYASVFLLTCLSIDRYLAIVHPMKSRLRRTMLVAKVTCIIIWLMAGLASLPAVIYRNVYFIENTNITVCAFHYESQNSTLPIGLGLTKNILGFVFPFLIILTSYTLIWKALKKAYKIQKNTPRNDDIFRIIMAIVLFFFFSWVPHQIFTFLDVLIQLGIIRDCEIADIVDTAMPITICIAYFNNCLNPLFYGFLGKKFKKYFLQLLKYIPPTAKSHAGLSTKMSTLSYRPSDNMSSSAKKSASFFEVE
Kind of assay: Binding affinity for rat angiotensin II receptor, type 1.
Conditions: not given
`CCCNc1nc2ccccc2c(-c2ccc(Cn3c(CC)nc4c(C)cc(C)nc43)cc2)c1C(=O)O`: the IC50 worked out at 66 nM.

Take `CCCCc1nc(CCCC)n(Cc2ccc(-c3cccnc3-c3nnn[nH]3)cc2)n1`: the IC50 was determined as 110 nM.

The compound `CCCN(CCC)c1nc2ccccc2c(-c2ccc(Cn3c(CC)nc4c(C)cc(C)nc43)cc2)c1C(=O)O` registered an IC50 of 492 nM.

`CCc1nc2c(C)cc(C)nc2n1Cc1ccc(-c2c(C(=O)O)c(NC)nc3ccccc23)cc1` showed an IC50 of 13 nM.

Compound `CCc1nc2c(C)cc(C)nc2n1Cc1ccc(-c2c(CC(=O)O)c(Cl)nc3ccccc23)cc1` showed an IC50 of 215 nM.

In turn, `CCCc1nc2c(C)ccnc2n1Cc1ccc(-c2cccnc2-c2nn[nH]n2)cc1` had an IC50 of 60 nM.

Take `CCc1nc2c(C)cc(C)nc2n1Cc1ccc(-c2c(C(=O)O)c(N)nc3ccccc23)cc1`: the IC50 was determined as 13 nM.

In turn, `CCCc1nc2c(C)cc(C)nc2n1Cc1ccc(-c2c(C(=O)O)c(O)nc3ccccc23)cc1` had a half-inhibitory concentration (IC50) of 261 nM.

On to `CCc1nc2c(C)cc(C)nc2n1Cc1ccc(-c2c(C(=O)O)ccc3ccccc23)cc1`, for which the IC50 worked out at 33 nM.

`CCc1nc2c(C)cc(C)nc2n1Cc1ccc(-c2c(C(=O)O)c(=O)n(C)c3ccccc23)cc1` gave an IC50 of 326 nM.

Regarding `CCCc1nc2c(C)cc(C)nc2n1Cc1ccc(-c2c(C(=O)O)c(N)nc3ccccc23)cc1`, the 50% inhibitory concentration (IC50) was 4.2 nM.

Compound `CCc1nc2c(C)cc(C)nc2n1Cc1ccc(-c2c(C(=O)O)c3nnnn3c3ccccc23)cc1` returned an IC50 of 52 nM.

With `CCCCc1nc2c(C)cc(C)nc2n1Cc1ccc(-c2c(C(=O)O)c(N)nc3ccccc23)cc1`, the IC50 came to 13 nM.

In the case of `CCc1nc2c(C)cc(C)nc2n1Cc1ccc(-c2c(C(=O)O)cnc3ccccc23)cc1`, the IC50 stood at 17 nM.

`CCCCC(=O)N(Cc1ccc(-c2ccccc2-c2nnn[nH]2)cc1)[C@H](C(=O)O)C(C)C` returned an IC50 of 1.9 nM.

Turning to `CCCc1nc2c(C)ccnc2n1Cc1ccc(-c2ccncc2-c2nnn[nH]2)cc1`, the 50% inhibitory concentration (IC50) turned out to be 4 nM.

Take `CCCc1nc2c(C)cc(C)nc2n1Cc1ccc(-c2c(-c3nn[nH]n3)cnc3ccccc23)cc1`: the IC50 is 12 nM.

In turn, `CCCCc1nc(CCCC)n(Cc2ccc(-c3cnccc3-c3nnn[nH]3)cc2)n1` had a concentration for half-maximal inhibition (IC50) of 150 nM.

`CCCCc1nc(CCCC)n(Cc2ccc(-c3ncccc3-c3nnn[nH]3)cc2)n1`: the IC50 was determined as 98 nM.

For `CCCc1nc2c(C)cc(C)nc2n1Cc1ccc(-c2ccccc2-c2nn[nH]n2)cc1`, the IC50 was found to be 0.8 nM.

`CCCCc1nc2c(C)cc(C)nc2n1Cc1ccc(-c2c(C(=O)O)cnc3ccccc23)cc1`: the 50% inhibitory concentration (IC50) turned out to be 41 nM.

Turning to `CCCc1nc2c(C)cc(C)nc2n1Cc1ccc(-c2c(C(=O)O)c(C)nc3ccccc23)cc1`, the half-maximal inhibitory concentration (IC50) was determined as 9 nM.

`CCCc1nc2c(C)cc(C)nc2n1Cc1ccc(-c2c(C(=O)NS(=O)(=O)c3ccc([N+](=O)[O-])cc3)cnc3ccccc23)cc1`: the IC50 stood at 106 nM.

Turning to `CCCc1nc2c(C)ccnc2n1Cc1ccc(-c2ccccc2-c2nn[nH]n2)cc1`, the IC50 came out at 1 nM.

With `CCc1nc2c(C)cc(C)nc2n1Cc1ccc(-c2ncccc2-c2nn[nH]n2)cc1`, the 50% inhibitory concentration (IC50) was determined as 18 nM.

`CCc1nc2c(C)cc(C)nc2n1Cc1ccc(-c2c(C(=O)O)c(OC)nc3ccccc23)cc1` showed a half-inhibitory concentration (IC50) of 74 nM.

For the compound `CCc1nc2c(C)cc(C)nc2n1Cc1ccc(-c2c(C(=O)O)c(N(C)C)nc3ccccc23)cc1`, the 50% inhibitory concentration (IC50) came to 29 nM.

`CCc1nc2c(C)cc(C)nc2n1Cc1ccc(-c2ccccc2-c2nnn[nH]2)cc1` [L-158809]: the concentration for half-maximal inhibition (IC50) is 0.4 nM.

On to `CCCc1nc2c(C)cc(C)nc2n1Cc1ccc(-c2c(C(=O)O)c(Cl)nc3ccccc23)cc1`, for which the IC50 worked out at 7.7 nM.

`CCc1nc2c(C)cc(C)nc2n1Cc1ccc(-c2c(-c3nnn[nH]3)cnc3ccccc23)cc1` returned an IC50 of 6.9 nM.

As for `CCc1nc2c(C)cc(C)nc2n1Cc1ccc(-c2ncccc2C(=O)O)cc1`, the concentration for half-maximal inhibition (IC50) came to 819 nM.

The compound `CCc1nc2c(C)cc(C)nc2n1Cc1ccc(-c2c(CC(=O)O)cnc3ccccc23)cc1` gave an IC50 of 576 nM.

On to `CCCCc1nc(CCCC)n(Cc2ccc(-c3ccccc3-c3nnn[nH]3)cc2)n1`, for which the 50% inhibitory concentration (IC50) is 5.6 nM.

On to `CCCCc1nc(CCCC)n(Cc2ccc(-c3ccncc3-c3nnn[nH]3)cc2)n1`, for which the IC50 amounted to 250 nM.

The species named for the next assay is Oryctolagus cuniculus. In words: Inhibition of angiotensin II induced contraction in rabbit aortic strips after 120 minutes contact with the compound. It counts as functional. Conditions: Aorta, 2 h. Put shortly:
as §1
As to `CCc1nc2c(C)cc(C)nc2n1Cc1ccc(-c2c(C(=O)O)c(=O)n(C)c3ccccc23)cc1`, the IC50 is 170 nM.

`CCc1nc2c(C)cc(C)nc2n1Cc1ccc(-c2c(-c3nnn[nH]3)cnc3ccccc23)cc1` came in with a 50% inhibitory concentration (IC50) of 2 nM.
